PubChem BioAssay
Values without a mark were called inactive.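 How the source made its calls, unless noted: active means viability at or below 30% in both replicate assays; inconclusive means viability at or below 30% in just one of the two assays; inactive means the rest.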

Experiment: reduced viability of SK-BR-3 breast cancer cells – cell-based, 24 h, human, pilot screen (AID 572;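 active means viability at or below 10% of carrier control in both of two separate runs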;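 further: compound exposure lasted between 18 and 24 h rather than exactly 24 h; 100% = carrier-treated control wells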)
Details: SK-BR-3 viability, CellTiter-Glo luminescence, at 10 µM, active compounds read low

Row | Structure (SMILES) | viability [%]
1 | Cn1c(=O)[nH]c(=O)c2[nH]c(NCCCN3CCOCC3)nc21 | 93.5
2 | COc1ccc(CN(Cc2nc3ccccc3c(=O)[nH]2)C(=O)NC2CCCCC2)cc1 | 95.5
3 | O=C(Nc1ccncc1)c1cncc(Br)c1 | 78
4 | COc1ccc(C(=O)Nc2ccc(C)cn2)c(OC)c1 | 73.5
5 | C/C(=N\O)C(C)/[N+]([O-])=C/c1nc(C)c(C)n1O (stereo not given) | 95.5
6 | CCC(C)(C)NC(=O)C(c1ccco1)N(C(=O)Cn1nnc2ccccc21)c1ccc2c(c1)OCO2 (stereo not given) | 92.5
7 | COc1ccc(OC)c(S(=O)(=O)N2c3ccccc3CC2C)c1 (stereo not given) | 82.5
8 | O=C(COc1ccccc1)Nc1ccc(-c2nnc(-c3ccco3)o2)cc1 | 128
9 | Cc1ccc(-c2noc(CCC(=O)NCC3CCN(Cc4cccc(C)c4)CC3)n2)cc1 | 93.5
10 | CCOc1cc(C(=O)N2CCN=C2SC)cc(OCC)c1OCC | 91.5
11 | COc1ccc(-n2c(=O)c3c4c(sc3n3c(C)nnc23)CCCC4)cc1 | 78.5
12 | COc1ccc(CCNC(=O)c2cc(-c3cc(C)c(C)cc3O)n[nH]2)cc1OC | 93.5
13 | CCC(Oc1ccc2ccccc2c1)C(=O)O (stereo not given) | 89.5
14 | O=C(O)C1CC=CCC1C(=O)Nc1cc(Cl)ccc1Cl (stereo not given) | 86
15 | O=C(c1cnn2c(C(F)F)cc(C3CC3)nc12)N1CCOCC1 | 104
16 | O=C(CSCCSCC(=O)c1ccco1)c1ccco1 | 83.5
17 | COC(=O)c1ccccc1NC(=O)CSc1nc2c(c(=O)n(C)c(=O)n2C)n1C | 86
18 | O=c1oc2ccccc2c2c1ncn2-c1ccccc1 | 100
19 | COc1ccc(C2CC(c3ccccc3)Nc3nc(NC(=O)c4cccs4)nn32)cc1 (stereo not given) | 81.5
20 | COC(=O)c1cccc(S(=O)(=O)N2CCN(c3nc4ccccc4s3)CC2)c1 | 83

Row | Structure (SMILES) | viability [%]
21 | COC(=O)CCSCc1cn2cc(Cl)ccc2n1 | 120
22 | O=C(c1ccco1)N1CCN(S(=O)(=O)c2ccc(C3CCCCC3)cc2)CC1 | 96
23 | COc1cccc(C(=O)CN2CCC(NC(=O)NC3CCCCC3)CC2)c1 | 92
24 | CSCCC(NC(=O)c1occc1C)C(=O)O (stereo not given) | 93.5
25 | Cc1cccc(N2CCN(Cc3c(C)n(C)n(-c4ccccc4)c3=O)CC2)c1C | 83.5
26 | CCOc1cc(C2C(C(=O)OC(C)C)=C(C)N=C3SCCC(=O)N32)ccc1OC(C)=O (stereo not given) | 93
27 | O=C(Cc1cccs1)Nc1ccccc1C(=O)O | 109
28 | O=C(NCCN1CCOCC1)c1csc2c1CCCC2 | 97.5
29 | O=C(CSc1nc2ccccc2s1)N1CCOCC1 | 119
30 | CC1C(O)=C(c2nc3ccccc3[nH]2)C(=N)N1c1ccccc1 (stereo not given) | 110
31 | Cc1oc(-c2ccccc2F)nc1CS(=O)(=O)CC(=O)N1CCN(Cc2ccccc2)CC1 | 77.5
32 | CSCSC1=C(C#N)C(c2ccc(Cl)cc2)C(C(C)=O)=C(C)N1 (stereo not given) | 106
33 | Cc1ccc2c(c1)CCCN2C(=O)Nc1ccc2c(c1)OCO2 | 95.5
34 | COc1cccc(N2CCN(CC(=O)Nc3nnc(-c4ccccc4)s3)CC2)c1 | 86
35 | CCOC(=O)C1=C(C)NC(SC(C)=O)=NC1c1ccc(OC(C)=O)c(OC)c1 (stereo not given) | 106
36 | C/C=C(\C)c1nnc(NC(=O)C(C)C)s1 | 92.5
37 | Cc1cc(C(=O)CSCc2nnc3n(CCC(C)C)c(=O)c4ccccc4n23)c(C)n1C | 99.5
38 | COc1cccc(C(=O)NCc2nnc(SCC(=O)Nc3nccs3)n2-c2ccccc2)c1 | 101
39 | O=C(OCC(=O)N1CCc2ccccc21)C1=COCCO1 | 89.5
40 | COc1cccc(Nc2cc(C)nc3ccccc23)c1 | 77

Experiment: HUVEC growth inhibition – cell-based, human, primary screen (AID 575);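 further: 100% = median of untreated cell wells with 0.1% DMSO on each plate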
Details: HUVEC proliferation, CellTiter-Glo luminescence, 72 h; at 10 µM; active compounds read low
Procedure, shortened: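 Assay system: Primary human umbilical vein endothelial cells | Quantity: 1250 cells per well | Medium: Supplemented EBM, 2% fetal bovine serum | Detection: CellTiter-Glo luminescence measuring cellular ATP | Read-out: % viability vs DMSO wells | Plate: Collagen-coated 384-well format | Times: 72 h exposure, 37 °C, 5% CO2, 30 min RT equilibration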

Row | Structure (SMILES) | viability [%]
41 | Cn1c(=O)[nH]c(=O)c2[nH]c(NCCCN3CCOCC3)nc21 | 92.1
42 | COc1ccc(CN(Cc2nc3ccccc3c(=O)[nH]2)C(=O)NC2CCCCC2)cc1 | 91.4
43 | O=C(Nc1ccncc1)c1cncc(Br)c1 | 114
44 | COc1ccc(C(=O)Nc2ccc(C)cn2)c(OC)c1 | 102
45 | C/C(=N\O)C(C)/[N+]([O-])=C/c1nc(C)c(C)n1O (stereo not given) | 97
46 | CCC(C)(C)NC(=O)C(c1ccco1)N(C(=O)Cn1nnc2ccccc21)c1ccc2c(c1)OCO2 (stereo not given) | 78.1
47 | COc1ccc(OC)c(S(=O)(=O)N2c3ccccc3CC2C)c1 (stereo not given) | 77.6
48 | O=C(COc1ccccc1)Nc1ccc(-c2nnc(-c3ccco3)o2)cc1 | 102
49 | Cc1ccc(-c2noc(CCC(=O)NCC3CCN(Cc4cccc(C)c4)CC3)n2)cc1 | 53.9
50 | CCOc1cc(C(=O)N2CCN=C2SC)cc(OCC)c1OCC | 87.4
51 | COc1ccc(-n2c(=O)c3c4c(sc3n3c(C)nnc23)CCCC4)cc1 | 101
52 | COc1ccc(CCNC(=O)c2cc(-c3cc(C)c(C)cc3O)n[nH]2)cc1OC | 86.6
53 | CCC(Oc1ccc2ccccc2c1)C(=O)O (stereo not given) | 85.6
54 | O=C(O)C1CC=CCC1C(=O)Nc1cc(Cl)ccc1Cl (stereo not given) | 81.2
55 | O=C(c1cnn2c(C(F)F)cc(C3CC3)nc12)N1CCOCC1 | 107
56 | O=C(CSCCSCC(=O)c1ccco1)c1ccco1 | 77.3
57 | COC(=O)c1ccccc1NC(=O)CSc1nc2c(c(=O)n(C)c(=O)n2C)n1C | 101
58 | O=c1oc2ccccc2c2c1ncn2-c1ccccc1 | 90.4
59 | COc1ccc(C2CC(c3ccccc3)Nc3nc(NC(=O)c4cccs4)nn32)cc1 (stereo not given) | 83.3
60 | COC(=O)c1cccc(S(=O)(=O)N2CCN(c3nc4ccccc4s3)CC2)c1 | 87.8

Row | Structure (SMILES) | viability [%]
61 | COC(=O)CCSCc1cn2cc(Cl)ccc2n1 | 87.3
62 | O=C(c1ccco1)N1CCN(S(=O)(=O)c2ccc(C3CCCCC3)cc2)CC1 | 99.9
63 | COc1cccc(C(=O)CN2CCC(NC(=O)NC3CCCCC3)CC2)c1 | 102
64 | CSCCC(NC(=O)c1occc1C)C(=O)O (stereo not given) | 103
65 | Cc1cccc(N2CCN(Cc3c(C)n(C)n(-c4ccccc4)c3=O)CC2)c1C | 78.1
66 | CCOc1cc(C2C(C(=O)OC(C)C)=C(C)N=C3SCCC(=O)N32)ccc1OC(C)=O (stereo not given) | 96.5
67 | O=C(Cc1cccs1)Nc1ccccc1C(=O)O | 87.5
68 | O=C(NCCN1CCOCC1)c1csc2c1CCCC2 | 95
69 | O=C(CSc1nc2ccccc2s1)N1CCOCC1 | 83.6
70 | CC1C(O)=C(c2nc3ccccc3[nH]2)C(=N)N1c1ccccc1 (stereo not given) | 50.5
71 | Cc1oc(-c2ccccc2F)nc1CS(=O)(=O)CC(=O)N1CCN(Cc2ccccc2)CC1 | 102
72 | CSCSC1=C(C#N)C(c2ccc(Cl)cc2)C(C(C)=O)=C(C)N1 (stereo not given) | 64.3
73 | Cc1ccc2c(c1)CCCN2C(=O)Nc1ccc2c(c1)OCO2 | 84.8
74 | COc1cccc(N2CCN(CC(=O)Nc3nnc(-c4ccccc4)s3)CC2)c1 | 54.7
75 | CCOC(=O)C1=C(C)NC(SC(C)=O)=NC1c1ccc(OC(C)=O)c(OC)c1 (stereo not given) | 82.9
76 | C/C=C(\C)c1nnc(NC(=O)C(C)C)s1 | 101
77 | Cc1cc(C(=O)CSCc2nnc3n(CCC(C)C)c(=O)c4ccccc4n23)c(C)n1C | 84.2
78 | COc1cccc(C(=O)NCc2nnc(SCC(=O)Nc3nccs3)n2-c2ccccc2)c1 | 92.9
79 | O=C(OCC(=O)N1CCc2ccccc21)C1=COCCO1 | 88.4
80 | COc1cccc(Nc2cc(C)nc3ccccc23)c1 | 85.4
